One block for each compound: values may come before it. Calls of active or inactive are those of the source. The calls are words filed in the database; no cut-off is given here.
Columns and labels:
L6 [1] = assay: Increase in glucose uptake in rat L6 cells at 12 uM pre-treated with compound for 30 mins using 2-deoxy-D-[1,2-3H]glucose and measured after 2 hrs by liquid scintillation counting method; type: functional
How it was run: (§1)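 L6 myotubes exposed to compound for 2 h at 1.5, 3, 6, 12 or 24 μM; 2-deoxyglucose uptake expressed as fold over untreated control; 3 μM (−)-arctigenin run alongside as positive control; mean ± SEM of 3 independent experiments.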

L6 [2] = assay: Ratio of glucose uptake in rat L6 cells at 12 uM after 2 hrs to glucose uptake in rat L6 cells at 12 uM after 2 hrs in presence of 3 uM (-)-arctigenin; type: functional
How it was run: (§2)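 Glucose uptake in L6 myotubes after 2 h compound exposure divided by uptake with the 3 μM (−)-arctigenin positive control run in parallel.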

L6 [3] = assay: Increase in glucose uptake in rat L6 cells at 12 uM pre-treated with compound for 30 mins using 2-deoxy-D-[1,2-3H]glucose and measured after 2 hrs […] by liquid scintillation counting method; type: functional; how it was run: as §1
L6 [4] = assay: Ratio of glucose uptake in rat L6 cells at 1.5 uM after 2 hrs to glucose uptake in rat L6 cells at 1.5 uM after 2 hrs in presence of 3 uM (-)-arctigenin; type: functional; how it was run: as §2
L6 [5] = assay: Increase in glucose uptake in rat L6 cells at 1.5 uM pre-treated with compound for 30 mins using 2-deoxy-D-[1,2-3H]glucose and measured after 2 hrs by liquid scintillation counting method; type: functional; how it was run: as §1
L6 [6] = assay: Increase in glucose uptake in rat L6 cells at 1.5 uM pre-treated with compound for 30 mins using 2-deoxy-D-[1,2-3H]glucose and measured after 2 hrs in presence of 3 uM (-)-arctigenin by liquid scintillation counting method; type: functional; how it was run: as §1
L6 [7] = assay: Ratio of glucose uptake in rat L6 cells at 6 uM after 2 hrs to glucose uptake in rat L6 cells at 6 uM after 2 hrs in presence of 3 uM (-)-arctigenin; type: functional; how it was run: as §2
L6 [8] = assay: Increase in glucose uptake in rat L6 cells at 6 uM pre-treated with compound for 30 mins using 2-deoxy-D-[1,2-3H]glucose and measured after 2 hrs […] by liquid scintillation counting method; type: functional; how it was run: as §1
L6 [9] = assay: Increase in glucose uptake in rat L6 cells at 6 uM pre-treated with compound for 30 mins using 2-deoxy-D-[1,2-3H]glucose and measured after 2 hrs by liquid scintillation counting method; type: functional; how it was run: as §1
L6 [10] = assay: Increase in glucose uptake in rat L6 cells at 3 uM pre-treated with compound for 30 mins using 2-deoxy-D-[1,2-3H]glucose and measured after 2 hrs by liquid scintillation counting method; type: functional; how it was run: as §1
L6 [11] = assay: Ratio of glucose uptake in rat L6 cells at 3 uM after 2 hrs to glucose uptake in rat L6 cells at 3 uM after 2 hrs in presence of 3 uM (-)-arctigenin; type: functional; how it was run: as §2
L6 [12] = assay: Increase in glucose uptake in rat L6 cells at 3 uM […] using 2-deoxy-D-[1,2-3H]glucose and measured after 2 hrs […] by liquid scintillation counting method; type: functional; how it was run: as §1
[13] = Tmax in ob/ob mouse at 50 mg/kg, ip measured after 0.5 to 24 hrs; type: ADME, organism-based; conditions: in vivo
Mus musculus [14] = assay: Antidiabetic activity in ob/ob mouse assessed as reduction in fasting blood glucose levels at 50 mg/kg, ip bid for 12 days; type: functional; parameters: scale not given: the % may be the effect or the level left
How it was run: (§3)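 ob/ob mice given 50 mg/kg intraperitoneally or vehicle twice daily for 23 d; body weight and food intake recorded regularly, fed and fasting blood glucose measured throughout, serum triacylglycerol, cholesterol and NEFA measured at end of treatment; mean ± SEM, n = 6–8 mice, compared with vehicle group.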

Mus musculus [15] = assay: Antidiabetic activity in ob/ob mouse assessed as reduction in total cholesterol levels at 50 mg/kg, ip bid for 23 days; type: functional; parameters: scale not given: the % may be the effect or the level left; how it was run: as §3
Mus musculus [16] = assay: Antidiabetic activity in ob/ob mouse assessed as reduction in NEFA levels at 50 mg/kg, ip bid for 23 days; type: functional; parameters: scale not given: the % may be the effect or the level left; how it was run: as §3
Mus musculus [17] = assay: Antidiabetic activity in ob/ob mouse assessed as reduction in body weight at 50 mg/kg, ip bid for 23 days measured on day 3; type: functional, organism-based; how it was run: as §3
L6 [18] = assay: Induction of fatty acid oxidation in rat L6 cells at 6 uM using [9,10-3H(N)]-palmitic acid incubated for 2 hrs; type: functional, cell-based
How it was run: (§4)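 Fatty acid oxidation measured in L6 myotubes after compound treatment, also with compound C to block AMPK; mean ± SEM, n = 3 independent experiments.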

Mus musculus [19] = assay: Reduction in respiratory exchange ratio in ob/ob mouse at 50 mg/kg, ip measured at 6 min intervals […] at 23 degC by indirect calorimetry; type: functional, organism-based
Mus musculus [20] = assay: Antidiabetic activity in ob/ob mouse assessed as reduction in fed glucose levels at 50 mg/kg, ip bid for 12 days; type: functional; parameters: scale not given: the % may be the effect or the level left; how it was run: as §3
L6 [21] = assay: Increase in glucose uptake in rat L6 cells pre-treated with compound for 30 mins using 2-deoxy-D-[1,2-3H]glucose and measured after 2 hrs in presence of 10 uM AMPK inhibitor compound-C by liquid scintillation counting method; type: functional, cell-based
How it was run: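 L6 myotube 2-deoxyglucose uptake after compound exposure, tested with and without the AMPK inhibitor compound C; mean ± SEM, n = 3 independent experiments.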

[22] = Cmax in ob/ob mouse at 50 mg/kg, ip measured after 0.5 to 24 hrs; type: ADME, organism-based; parameters: dose 50 mg/kg, route intraperitoneal; conditions: in vivo
Mus musculus [23] = assay: Toxicity in ob/ob mouse assessed as effect on feeding behavior at 50 mg/kg, ip bid for 23 days; type: organism-based; conditions: in vivo, 552 h; how it was run: as §3
[24] = AUC (0 to t) in ob/ob mouse at 50 mg/kg, ip measured after 0.5 to 24 hrs; type: ADME, organism-based; parameters: dose 50 mg/kg, time upper 24 hr, time lower 0.5 hr, route intraperitoneal; conditions: in vivo
Mus musculus [25] = assay: Antidiabetic activity in ob/ob mouse assessed as effect on serum triglyceride levels at 50 mg/kg, ip bid for 23 days; type: functional, organism-based; how it was run: as §3
L6 [26] = assay: Induction of fatty acid oxidation in rat L6 cells using [9,10-3H(N)]-palmitic acid incubated for 2 hrs in presence of AMPK inhibitor compound-C; type: functional, cell-based; how it was run: as §4
L6 [27] = assay: Induction of depolarization of mitochondrial membrane potential in rat L6 cells incubated for 10 mins by fluorescence based assay; type: functional, cell-based
How it was run: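 L6 myotubes treated 10 min over a concentration series; mitochondrial membrane potential (Δψm) depolarization measured; mean ± SEM, n = 3 independent experiments.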

L6 [28] = assay: Induction of fatty acid oxidation in rat L6 cells at 3 uM using [9,10-3H(N)]-palmitic acid incubated for 2 hrs; type: functional, cell-based; how it was run: as §4
L6 [29] = assay: Induction of AMPK phosphorylation in rat L6 cells at 1.5 uM incubated for 2 hrs by Western blotting method; type: cell-based
How it was run: (§5)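 L6 myotubes treated 2 h at the stated concentrations; phosphorylated AMPK and phosphorylated ACC detected by immunoblot.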

L6 [30] = assay: Increase in glucose uptake in rat L6 cells at 3 umol/L pre-treated with compound for 30 mins using 2-deoxy-D-[1,2-3H]glucose and measured after 2 hrs by liquid scintillation counting method relative to control; type: functional; how it was run: as §1
L6 [31] = assay: Increase in glucose uptake in rat L6 cells at 0.75 uM to 3 uM pre-treated with compound for 30 mins using 2-deoxy-D-[1,2-3H]glucose and measured after 2 hrs by liquid scintillation counting method; type: functional, cell-based
L6 [32] = assay: Induction of AMPK phosphorylation in rat L6 cells at 3 uM incubated for 2 hrs by Western blotting method; type: cell-based; how it was run: as §5
L6 [33] = assay: Induction of AMPK activation in rat L6 cells assessed as increase in ACC phosphorylation at 1.5 uM incubated for 2 hrs by Western blotting method; type: cell-based; how it was run: as §5
L6 [34] = assay: Induction of AMPK activation in rat L6 cells assessed as increase in ACC phosphorylation at 3 uM incubated for 2 hrs by Western blotting method; type: cell-based; how it was run: as §5
L6 [35] = assay: Increase in glucose uptake in rat L6 cells at 6 umol/L pre-treated with compound for 30 mins using 2-deoxy-D-[1,2-3H]glucose and measured after 2 hrs by liquid scintillation counting method relative to control; type: functional; how it was run: as §1

SMILES: COc1cccc(C[C@H]2C(=O)OC[C@@H]2Cc2ccc(OC)c(OC)c2)c1
Activity (L6 [1]): 119.2%
Ratio (L6 [2]): 0.564
Activity (L6 [3]): 211.3%

SMILES: COc1cc(C[C@H]2C(=O)OC[C@@H]2Cc2ccc3c(c2)OCO3)ccc1O
Ratio (L6 [4]): 0.496
Activity (L6 [5]): 131.7%
Activity (L6 [6]): 265.3%

SMILES: COc1cc(C[C@H]2C(=O)OC[C@@H]2Cc2cc(OC)c(OC)c(OC)c2)ccc1O
Ratio (L6 [7]): 0.551
Activity (L6 [8]): 233.9%
Activity (L6 [9]): 128.8%

SMILES: COc1ccc(C[C@H]2COC(=O)[C@@H]2Cc2ccc(C#N)cc2)cc1OC
Activity (L6 [10]): 136.7%
Ratio (L6 [11]): 0.528
Activity (L6 [12]): 258.7%

Tmax [13]: 30 min
Cmax [22]: 0.508 µg/mL
AUC(0-t) [24]: 1.88 µg·h/mL
SMILES: COc1ccc(CC2COC(=O)C2Cc2ccc(Cl)cc2)cc1OC (racemic)
Activity (Mus musculus [14]): 27.3%
Activity (Mus musculus [15]): 22.4%
Ratio (L6 [7]): 0.936
Activity (Mus musculus [16]): 10%
Activity (Mus musculus [17]): Active
Activity (L6 [18]): Active
Activity (Mus musculus [19]): Active
Activity (Mus musculus [20]): 27.7%
Activity (L6 [8]): 185.5%
Activity (L6 [9]): 173.7%
Activity (L6 [21]): inactive
Activity (Mus musculus [23]): Non-toxic
Activity (Mus musculus [25]): inactive
Activity (L6 [26]): inactive
Activity (L6 [27]): Dose-dependent effect
Activity (L6 [28]): Active

SMILES: COc1ccc(C[C@H]2COC(=O)[C@@H]2Cc2cccc(Cl)c2)cc1OC
Activity (L6 [10]): 114.8%
Ratio (L6 [11]): 0.54
Activity (L6 [12]): 212.4%

Tmax [13]: 30 min
SMILES: COc1cc(CC2C(=O)OCC2Cc2ccc(OC)c(OC)c2)ccc1O (racemic)
Activity (L6 [29]): Active
fold change (FC) (L6 [30]): 1.62
Activity (L6 [18]): Active
Activity (L6 [21]): inactive
Activity (L6 [31]): Dose-dependent effect
Activity (L6 [32]): Active
Activity (L6 [33]): Active
Activity (L6 [26]): inactive
Activity (L6 [27]): Dose-dependent effect
Activity (L6 [34]): Active

SMILES: COc1cccc(C[C@H]2COC(=O)[C@@H]2Cc2ccc(O)c(OC)c2)c1
Ratio (L6 [4]): 0.503
Activity (L6 [5]): 121.2%
Activity (L6 [6]): 241%

SMILES: COc1ccc(C[C@H]2COC(=O)[C@@H]2Cc2ccccc2Cl)cc1OC
Activity (L6 [10]): 112.4%
Ratio (L6 [11]): 0.545
Activity (L6 [12]): 206.4%

SMILES: COc1ccccc1C[C@H]1C(=O)OC[C@@H]1Cc1ccc(OC)c(OC)c1
Activity (L6 [10]): 97.4%
Ratio (L6 [11]): 0.512
Activity (L6 [12]): 190.1%

SMILES: COc1cc(C[C@H]2COC[C@@H]2Cc2ccc(OC)c(OC)c2)ccc1O
fold change (FC) (L6 [35]): 1.31

SMILES: COc1ccc(C[C@H]2COC(=O)[C@@H]2Cc2ccc(F)cc2)cc1OC
Ratio (L6 [4]): 0.486
Activity (L6 [5]): 116.4%
Activity (L6 [6]): 239.6%

SMILES: COc1ccc(C[C@H]2COC(=O)[C@@H]2Cc2ccc(O)c(O)c2)cc1OC
Activity (L6 [10]): 243.2%
Ratio (L6 [11]): 1.018
Activity (L6 [12]): 238.9%
